Screens as filed in PubChem BioAssay.
The list is not random: actives were taken first. Their share in the collection is about 8.8%.
M1 ag: M1 muscarinic receptor agonists, primary screen, CHO-M1 cells, Fluo-4 calcium, agonist mode; B-score at 10 µM; Fluo-4 calcium fluorescence; hits give high values; 64,000 compounds, 3% hits; AID 626, 2007;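 active = fluorescence rise, raw or as B-score row- and column-corrected plate score, outside the 99.7% band of its plate's samples, either direction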
RORa activator: activators of orphan receptor RORA, primary screen, cell-based, luminescence. 65,000 compounds, 1.5% hits. activation, % at 10 µM. Nuclear receptor ROR-alpha (Homo sapiens), P35398. CHO-K1 Gal4-RORA LBD luciferase reporter; percent increase over mock-subtracted basal signal;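 active = activation above the mean of all tested compounds plus 3 SD, cut at about 49% in these data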;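 also: 0% = DMSO-treated RORA cells and 100% = added signal equal to DMSO minus mock-transfected cells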
SF-1 act: activators of human SF-1, primary screen, cell-based, CHO-K1, Gal4-SF-1 LBD, luciferase luminescence; AID 522, 2006; activation, % at 10 µM; Steroidogenic factor 1 (Homo sapiens), Q13285; 65,000 compounds, 1.9% hits; CHO-K1 Gal4-SF-1 LBD luciferase reporter; % increase over DMSO SF-1-specific signal;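 active = activation above the mean activation of all tested compounds plus 3 SD, cut at about 50% in these data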
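Material: Transient Gal4-SF-1 LBD reporter, CHO-K1 | Input: 4,000 cells/well | Dosing: One dose, 10 µM compound, 1% DMSO | Incubation: 20 h compound treatment, 37 °C | Detection: SteadyLite luciferase luminescence | Evaluation: Percent activation relative to DMSO median and mock-transfected background | Benchmarks: DMSO-treated SF-1-transfected cells as negative, DMSO-treated mock-transfected cells lacking SF-1 as background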
S1P1 ag pot: S1P1 agonists and agonism potentiators, primary screen, cell-based, primary and confirmation screens, CRE-bla reporter | S1P1 CRE-bla cells, forskolin, beta-lactamase FRET, potentiator mode; S1P1 agonist co-added at EC20, 2 nM; 100% = saturating reference agonist, 0% = basal | activation, % at 9.5 µM | 56,000 compounds, 0.57% hits | Sphingosine 1-phosphate receptor 1 (Homo sapiens), P21453;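 active = activation above a cutoff set at the mean activation of all tested compounds plus 3 SD, cut at about 54% in these data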;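 also: forskolin at 4 µM as EC80 and the EC20 agonist is SEW2871; 100% = SEW2871 at its EC100 plus forskolin at EC80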
Target sequence (P21453 whole entry, looked up): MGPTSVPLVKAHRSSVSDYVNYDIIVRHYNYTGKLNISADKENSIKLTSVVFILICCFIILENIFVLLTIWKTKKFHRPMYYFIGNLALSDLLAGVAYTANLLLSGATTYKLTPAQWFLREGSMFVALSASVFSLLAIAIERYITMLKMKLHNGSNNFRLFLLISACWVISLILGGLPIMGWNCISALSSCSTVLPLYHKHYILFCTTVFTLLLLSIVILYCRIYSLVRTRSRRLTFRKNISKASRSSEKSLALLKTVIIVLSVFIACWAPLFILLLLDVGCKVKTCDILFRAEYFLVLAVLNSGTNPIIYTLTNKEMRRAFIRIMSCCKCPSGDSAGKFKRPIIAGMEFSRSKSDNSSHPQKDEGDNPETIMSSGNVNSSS
S1P3 ag: human S1P3 receptor agonists, primary screen, cell-based, primary and confirmation, NFAT-BLA reporter | activation, % at 4.5 µM | 60,000 compounds, 0.1% hits | S1P3 NFAT-BLA reporter cells, agonism, FRET ratio; relative to 1 µM S1P, basal subtracted | Sphingosine 1-phosphate receptor 3 (Homo sapiens), Q99500;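 active = activation above the screen-wide mean plus 3 SD, cut at about 4.5% in these data, passing the limit was not always enough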
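Benchmarks: high control 1 µM S1P / System: stable CHO line with human S1P3, Gα16, NFAT-BLA reporter / Dosing: single compound concentration, 4.5 µM final / Timing: 4 h compound at 37 °C, 2 h substrate at RT / Measured by: FRET β-lactamase substrate fluorescence, excitation 405 nm, 460/535 nm emission ratio, background-subtracted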
M1 antagonist: antagonists of rat M1 muscarinic receptor | Muscarinic acetylcholine receptor M1 (Rattus norvegicus), P08482 | 64,000 compounds, 3.4% hits | CHO-M1 cells, Fluo-4 calcium, ACh EC80 antagonist mode; hits give low values | AID 628, 2007 | B-score at 10 µM;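 active = calcium fluorescence response, raw or row-and-column corrected B-score, differing from the plate sample mean either way at a set confidence level, mostly lower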
M1 ag confirm: rat M1 muscarinic receptor agonists, confirmation, CHO-M1 cells, Fluo-4 calcium, duplicate retest; shares compounds with M1 ag; Fluo-4 calcium fluorescence, agonist mode; actives lie on both sides; fluorescence change (max-min) at 10 µM; 1,700 compounds, 19% hits; AID 1488, 2009;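 active = fluorescence change differs from the solvent-only DMSO control mean at a set confidence level in both duplicate runs; inconclusive = differs from solvent-only control mean in just one of two runs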;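 also: an EC20 dose of acetylcholine follows compound addition during the same imaging run; raw fluorescence intensity difference in instrument units with no normalization to controls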
M4 ag counter: agonist activity at rat M4 receptor, confirmation, counter-screen for M1 allosteric modulator project, cell-based, agonist mode. shares compounds with M1 ag. CHO M4/Gqi5 cells, Fluo-4 calcium fluorescence; actives lie on both sides. fluorescence change (max-min) at 10 µM. 1,700 compounds, 9% hits;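 active = fluorescence change differing from the plate's solvent-only control wells at 99.7% confidence in both duplicates, whether higher or lower; inconclusive = differs from solvent controls in only one of two duplicates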
* = called active by the depositor.

What do the screens show for `CC1CCN(S(=O)(=O)c2ccc(NC(=O)CN3CCN(c4ccccc4)CC3)cc2)CC1`?
M1 ag: -0.76; RORa activator: -9; SF-1 act: 4; S1P3 ag: -1; M1 antagonist: -0.83

Results for O=C(c1ccco1)N1CCN(C(=O)c2cc(-c3ccccn3)nc3ccccc23)CC1 ?
M1 ag: 3.3*; RORa activator: -21; SF-1 act: 0; S1P1 ag pot: 6; S1P3 ag: -1; M1 antagonist: 0.46; M1 ag confirm: inconclusive; M4 ag counter: -74

How did CCn1c(=O)cc(SCC(=O)N2CCN(c3ccccn3)CC2)c2ccccc21 do in these assays?
M1 ag: 5.9*; RORa activator: -13; SF-1 act: -5; S1P1 ag pot: -18; S1P3 ag: 0; M1 antagonist: -1.9; M1 ag confirm: -29*; M4 ag counter: -38

What do the screens show for `CC(C)c1[nH]nc2c1C(Cc1ccccc1)C(C#N)=C(N)O2` (stereo not given)?
M1 ag: -0.68; RORa activator: 7; SF-1 act: -8; S1P1 ag pot: 5; S1P3 ag: 0; M1 antagonist: -1.4

What do the screens show for `Cn1ccnc1C(O)c1cc(C(C)(C)C)c(O)c(C(C)(C)C)c1` (stereo not given)?
M1 ag: 0.065; RORa activator: -32; SF-1 act: 6; S1P1 ag pot: 19; S1P3 ag: -1; M1 antagonist: -1.4

What do the screens show for `CCCCSc1nnc([C@@H](NC(=O)OC(C)(C)C)C(C)C)o1`?
M1 ag: -1.2; RORa activator: 4; SF-1 act: -4; S1P1 ag pot: -9; S1P3 ag: 0; M1 antagonist: -0.22

What do the screens show for `O=C(C1CCN(S(=O)(=O)c2cccc3cccnc23)CC1)N1CCN(c2ccc(Cl)cc2)CC1`?
M1 ag: 3.4*; RORa activator: -5; SF-1 act: -10; S1P1 ag pot: 64; S1P3 ag: -1; M1 antagonist: -2.2; M1 ag confirm: -19; M4 ag counter: -8.4

Results for Cc1cc(C)c(NC(=O)C2CCCN2CCO)c(C)c1 (stereo not given) ?
M1 ag: 2*; RORa activator: 27; SF-1 act: -2; S1P1 ag pot: -12; S1P3 ag: -1; M1 antagonist: 0.22; M1 ag confirm: 1.8; M4 ag counter: -8.9

How did COc1ccc2[nH]c(=O)c(CN(CC3CCCO3)C(=O)Nc3ccccc3OC)cc2c1 (stereo not given) do in these assays?
M1 ag: 6.4*; RORa activator: -12; SF-1 act: -6; S1P1 ag pot: 2; S1P3 ag: -1; M1 antagonist: 0.062; M1 ag confirm: 3.2; M4 ag counter: -4.9

How did CCOc1ccccc1NC(=O)N1CCCC1C(=O)Nc1ccc(-n2cnnn2)c(C)c1 (stereo not given) do in these assays?
M1 ag: 0.36; RORa activator: 6; SF-1 act: -2; M1 antagonist: -0.16

Results for CCC(=O)N1CCN(c2ccccc2NC(=O)COc2ccccc2Cl)CC1 ?
M1 ag: 4.3*; RORa activator: -11; SF-1 act: 1; S1P1 ag pot: 8; S1P3 ag: -1; M1 antagonist: -0.49; M1 ag confirm: inconclusive; M4 ag counter: -75

How did CC1(C)Cc2ccccc2C(N)=C1C#N do in these assays?
M1 ag: 2.2; M1 antagonist: 0.74

How did O=C(Nc1ccccc1)Nc1ccc(S(=O)(=O)N2CCCCC2)cc1 do in these assays?
M1 ag: 3.5*; RORa activator: 4; SF-1 act: 8; S1P3 ag: -1; M1 antagonist: -0.67; M1 ag confirm: -14; M4 ag counter: -28

How did O=C(c1ccc2nc(N3CCOCC3)sc2c1)N1CCCC1 do in these assays?
M1 ag: 0.011; RORa activator: 14; SF-1 act: 0; S1P1 ag pot: -1; S1P3 ag: -1; M1 antagonist: 0.052

What do the screens show for `Cc1n[nH]c(C)c1S(=O)(=O)N(CC(=O)NC1CCCC1)c1ccc(C(C)C)cc1`?
M1 ag: 3.9*; RORa activator: 2; SF-1 act: -8; S1P1 ag pot: -15; S1P3 ag: 0; M1 antagonist: -0.22; M1 ag confirm: -19; M4 ag counter: -48

What do the screens show for `c1ccc(-n2nnnc2NCCc2c[nH]c3ccccc23)cc1`?
M1 ag: 5.8*; RORa activator: -4; SF-1 act: -2; S1P1 ag pot: 10; S1P3 ag: 1; M1 antagonist: -0.46; M1 ag confirm: -7.1; M4 ag counter: inconclusive

Results for CC(C)Cc1[nH]c(=O)c(C#N)c2c1CCCC2 ?
M1 ag: 0.089; RORa activator: 1; SF-1 act: 2; S1P1 ag pot: -4; S1P3 ag: 0; M1 antagonist: -0.2

Results for Cc1ccc(NC(=O)COC(=O)CCc2c[nH]c(=O)[nH]2)cc1 ?
M1 ag: 7.3*; RORa activator: -8; SF-1 act: 12; S1P1 ag pot: -19; S1P3 ag: 0; M1 antagonist: -0.033; M1 ag confirm: 27; M4 ag counter: -1.3

Results for COCCn1c(N)c(C(=O)NCC2CCCO2)c2nc3ccccc3nc21 (stereo not given) ?
M1 ag: 7.8*; RORa activator: 10; SF-1 act: -2; S1P1 ag pot: -28; S1P3 ag: -1; M1 antagonist: -0.55; M1 ag confirm: -26*; M4 ag counter: inconclusive

What do the screens show for `CC(=O)N1CCc2cc(S(=O)(=O)NCCCOC(C)C)ccc21`?
M1 ag: -2.1*; RORa activator: -4; SF-1 act: -4; M1 antagonist: 0.44; M1 ag confirm: -9.8; M4 ag counter: inconclusive
